# Data from ChEMBL document CHEMBL1152424, “Syntheses and biological evaluations of carbosilane dendrimers uniformly functionalized with sialyl alpha(2-->3) lactose moieties as inhibitors for human influenza viruses” (Bioorg Med Chem, 2009).
# Columns and labels:
# [1] = system: Influenza A virus; assay: Antiviral activity against human influenza virus A/PR/8/38(H1N1) infected in MDCK cells assessed as neutralization of viral infection after 20 hrs by colorimetric assay; format: functional, organism-based; conditions: A/Puerto Rico/8/1934(H1N1)
# [2] = system: Influenza A virus; assay: Antiviral activity against human influenza virus A/PR/8/38(H1N1) infected in guinea pig erythrocyte assessed as inhibition of hemolysis; format: functional, organism-based; conditions: A/Puerto Rico/8/1934(H1N1)
# How it was run: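 Virus (2^8 HAU) preincubated 1 h at 4 °C with inhibitor in PBS. Then 2.5% (v/v) guinea pig erythrocytes added, 30 min at 4 °C. Cells pelleted, resuspended in 20 mM acetate-buffered saline pH 5.0, 30 min at 37 °C. Hemoglobin released read at A550 against 0.1% Triton X-100 as 100% hemolysis. IC50 expressed per sialyl lactose unit.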
# [3] = system: H3N2 subtype; assay: Antiviral activity against human influenza virus A/Aichi/2/1968(H3N2) infected in chicken erythrocyte assessed as inhibition of hemagglutination after 1 hr; format: functional, organism-based
# How it was run: (§1)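 Twofold serial dilutions of inhibitor in PBS pH 6.5 with 0.01% gelatin, mixed with virus (2^2 HA units) for 1 h at 4 °C. Then 0.5% (v/v) chicken erythrocytes added, 1 h at 4 °C. Titer is the maximum dilution giving complete inhibition of hemagglutination. Concentrations are expressed per sialyl lactose unit. Virus was egg-grown and purified.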
# [4] = system: Influenza A virus; assay: Antiviral activity against human influenza virus A/Memphis/1/71(H3N2) infected in chicken erythrocyte assessed as inhibition of hemagglutination after 1 hr; format: functional, organism-based, Influenza A virus (A/Memphis/1/1971(H3N2)); how it was run: as §1
# [5] = system: Influenza A virus; assay: Antiviral activity against human influenza virus A/PR/8/38(H1N1) infected in chicken erythrocyte assessed as inhibition of hemagglutination after 1 hr; format: functional, organism-based; conditions: A/Puerto Rico/8/1934(H1N1); how it was run: as §1
Structure (SMILES),IC50 [1] [µM],IC50 [2] [µM],IC50 [3] [µM],IC50 [4] [µM],IC50 [5] [µM]
N[C@H]1[C@H]([C@H](O)[C@H](O)CO)O[C@@](O[C@H]2[C@@H](O)[C@@H](CO)O[C@@H](O[C@H]3[C@H](O)[C@@H](O)[C@H](OCCCCCSCCCCCC(=O)NCCC[Si](CCCNC(=O)CCCCCSCCCCCO[C@@H]4O[C@H](CO)[C@@H](O[C@@H]5O[C@H](CO)[C@H](O)[C@H](O[C@]6(C(=O)O)C[C@H](O)[C@@H](N)[C@H]([C@H](O)[C@H](O)CO)O6)[C@H]5O)[C@H](O)[C@H]4O)(CCCNC(=O)CCCCCSCCCCCO[C@@H]4O[C@H](CO)[C@@H](O[C@@H]5O[C@H](CO)[C@H](O)[C@H](O[C@]6(C(=O)O)C[C@H](O)[C@@H](N)[C@H]([C@H](O)[C@H](O)CO)O6)[C@H]5O)[C@H](O)[C@H]4O)CCCNC(=O)CCCCCSCCCCCO[C@@H]4O[C@H](CO)[C@@H](O[C@@H]5O[C@H](CO)[C@H](O)[C@H](O[C@]6(C(=O)O)C[C@H](O)[C@@H](N)[C@H]([C@H](O)[C@H](O)CO)O6)[C@H]5O)[C@H](O)[C@H]4O)O[C@@H]3CO)[C@@H]2O)(C(=O)O)C[C@@H]1O,16,62.5,4,250,16
C[Si](C)(CCC[Si](CCCNC(=O)CCCCCSCCCCCO[C@@H]1O[C@H](CO)[C@@H](O[C@@H]2O[C@H](CO)[C@H](O)[C@H](O[C@]3(C(=O)O)C[C@H](O)[C@@H](N)[C@H]([C@H](O)[C@H](O)CO)O3)[C@H]2O)[C@H](O)[C@H]1O)(CCCNC(=O)CCCCCSCCCCCO[C@@H]1O[C@H](CO)[C@@H](O[C@@H]2O[C@H](CO)[C@H](O)[C@H](O[C@]3(C(=O)O)C[C@H](O)[C@@H](N)[C@H]([C@H](O)[C@H](O)CO)O3)[C@H]2O)[C@H](O)[C@H]1O)CCCNC(=O)CCCCCSCCCCCO[C@@H]1O[C@H](CO)[C@@H](O[C@@H]2O[C@H](CO)[C@H](O)[C@H](O[C@]3(C(=O)O)C[C@H](O)[C@@H](N)[C@H]([C@H](O)[C@H](O)CO)O3)[C@H]2O)[C@H](O)[C@H]1O)CCC[Si](CCCNC(=O)CCCCCSCCCCCO[C@@H]1O[C@H](CO)[C@@H](O[C@@H]2O[C@H](CO)[C@H](O)[C@H](O[C@]3(C(=O)O)C[C@H](O)[C@@H](N)[C@H]([C@H](O)[C@H](O)CO)O3)[C@H]2O)[C@H](O)[C@H]1O)(CCCNC(=O)CCCCCSCCCCCO[C@@H]1O[C@H](CO)[C@@H](O[C@@H]2O[C@H](CO)[C@H](O)[C@H](O[C@]3(C(=O)O)C[C@H](O)[C@@H](N)[C@H]([C@H](O)[C@H](O)CO)O3)[C@H]2O)[C@H](O)[C@H]1O)CCCNC(=O)CCCCCSCCCCCO[C@@H]1O[C@H](CO)[C@@H](O[C@@H]2O[C@H](CO)[C@H](O)[C@H](O[C@]3(C(=O)O)C[C@H](O)[C@@H](N)[C@H]([C@H](O)[C@H](O)CO)O3)[C@H]2O)[C@H](O)[C@H]1O,5.6,32,4,250,8
N[C@H]1[C@H]([C@H](O)[C@H](O)CO)O[C@@](O[C@H]2[C@@H](O)[C@@H](CO)O[C@@H](O[C@H]3[C@H](O)[C@@H](O)[C@H](OCCCCCSCCC[Si](CCCSCCCCCO[C@@H]4O[C@H](CO)[C@@H](O[C@@H]5O[C@H](CO)[C@H](O)[C@H](O[C@]6(C(=O)O)C[C@H](O)[C@@H](N)[C@H]([C@H](O)[C@H](O)CO)O6)[C@H]5O)[C@H](O)[C@H]4O)(CCCSCCCCCO[C@@H]4O[C@H](CO)[C@@H](O[C@@H]5O[C@H](CO)[C@H](O)[C@H](O[C@]6(C(=O)O)C[C@H](O)[C@@H](N)[C@H]([C@H](O)[C@H](O)CO)O6)[C@H]5O)[C@H](O)[C@H]4O)c4ccccc4)O[C@@H]3CO)[C@@H]2O)(C(=O)O)C[C@@H]1O,64,250,125,250,64
N[C@H]1[C@H]([C@H](O)[C@H](O)CO)O[C@@](O[C@H]2[C@@H](O)[C@@H](CO)O[C@@H](O[C@H]3[C@H](O)[C@@H](O)[C@H](OCCCCCSCCCCCC(=O)NCCC[Si](CCCNC(=O)CCCCCSCCCCCO[C@@H]4O[C@H](CO)[C@@H](O[C@@H]5O[C@H](CO)[C@H](O)[C@H](O[C@]6(C(=O)O)C[C@H](O)[C@@H](N)[C@H]([C@H](O)[C@H](O)CO)O6)[C@H]5O)[C@H](O)[C@H]4O)(CCCNC(=O)CCCCCSCCCCCO[C@@H]4O[C@H](CO)[C@@H](O[C@@H]5O[C@H](CO)[C@H](O)[C@H](O[C@]6(C(=O)O)C[C@H](O)[C@@H](N)[C@H]([C@H](O)[C@H](O)CO)O6)[C@H]5O)[C@H](O)[C@H]4O)c4ccccc4)O[C@@H]3CO)[C@@H]2O)(C(=O)O)C[C@@H]1O,25,62.5,8,250,16
C[Si](C)(CCC[Si](CCCSCCCCCO[C@@H]1O[C@H](CO)[C@@H](O[C@@H]2O[C@H](CO)[C@H](O)[C@H](O[C@]3(C(=O)O)C[C@H](O)[C@@H](N)[C@H]([C@H](O)[C@H](O)CO)O3)[C@H]2O)[C@H](O)[C@H]1O)(CCCSCCCCCO[C@@H]1O[C@H](CO)[C@@H](O[C@@H]2O[C@H](CO)[C@H](O)[C@H](O[C@]3(C(=O)O)C[C@H](O)[C@@H](N)[C@H]([C@H](O)[C@H](O)CO)O3)[C@H]2O)[C@H](O)[C@H]1O)CCCSCCCCCO[C@@H]1O[C@H](CO)[C@@H](O[C@@H]2O[C@H](CO)[C@H](O)[C@H](O[C@]3(C(=O)O)C[C@H](O)[C@@H](N)[C@H]([C@H](O)[C@H](O)CO)O3)[C@H]2O)[C@H](O)[C@H]1O)CCC[Si](CCCSCCCCCO[C@@H]1O[C@H](CO)[C@@H](O[C@@H]2O[C@H](CO)[C@H](O)[C@H](O[C@]3(C(=O)O)C[C@H](O)[C@@H](N)[C@H]([C@H](O)[C@H](O)CO)O3)[C@H]2O)[C@H](O)[C@H]1O)(CCCSCCCCCO[C@@H]1O[C@H](CO)[C@@H](O[C@@H]2O[C@H](CO)[C@H](O)[C@H](O[C@]3(C(=O)O)C[C@H](O)[C@@H](N)[C@H]([C@H](O)[C@H](O)CO)O3)[C@H]2O)[C@H](O)[C@H]1O)CCCSCCCCCO[C@@H]1O[C@H](CO)[C@@H](O[C@@H]2O[C@H](CO)[C@H](O)[C@H](O[C@]3(C(=O)O)C[C@H](O)[C@@H](N)[C@H]([C@H](O)[C@H](O)CO)O3)[C@H]2O)[C@H](O)[C@H]1O,7.8,32,32,250,32
N[C@H]1[C@H]([C@H](O)[C@H](O)CO)O[C@@](O[C@H]2[C@@H](O)[C@@H](CO)O[C@@H](O[C@H]3[C@H](O)[C@@H](O)[C@H](OCCCCCSCCC[Si](CCCSCCCCCO[C@@H]4O[C@H](CO)[C@@H](O[C@@H]5O[C@H](CO)[C@H](O)[C@H](O[C@]6(C(=O)O)C[C@H](O)[C@@H](N)[C@H]([C@H](O)[C@H](O)CO)O6)[C@H]5O)[C@H](O)[C@H]4O)(CCCSCCCCCO[C@@H]4O[C@H](CO)[C@@H](O[C@@H]5O[C@H](CO)[C@H](O)[C@H](O[C@]6(C(=O)O)C[C@H](O)[C@@H](N)[C@H]([C@H](O)[C@H](O)CO)O6)[C@H]5O)[C@H](O)[C@H]4O)CCCSCCCCCO[C@@H]4O[C@H](CO)[C@@H](O[C@@H]5O[C@H](CO)[C@H](O)[C@H](O[C@]6(C(=O)O)C[C@H](O)[C@@H](N)[C@H]([C@H](O)[C@H](O)CO)O6)[C@H]5O)[C@H](O)[C@H]4O)O[C@@H]3CO)[C@@H]2O)(C(=O)O)C[C@@H]1O,32,125,32,250,64
